Experimental findings from PubChem BioAssay AID588621 (Sanford-Burnham Center for Chemical Genomics, 2011) are described below.

The whole screen tested about 360,000 compounds, of which about 890 (0.25%) were called active.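 Rule for the calls: active = inhibition at 20 µM, scaled per plate between control wells, above about 37% (limit read from the data); inactive = the rest.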 What follows is part of a selection rich in actives, with near analogues and random picks from the rest.

Tyrosine-protein phosphatase non-receptor type 5 (Homo sapiens), sequence (P54829 whole entry, looked up): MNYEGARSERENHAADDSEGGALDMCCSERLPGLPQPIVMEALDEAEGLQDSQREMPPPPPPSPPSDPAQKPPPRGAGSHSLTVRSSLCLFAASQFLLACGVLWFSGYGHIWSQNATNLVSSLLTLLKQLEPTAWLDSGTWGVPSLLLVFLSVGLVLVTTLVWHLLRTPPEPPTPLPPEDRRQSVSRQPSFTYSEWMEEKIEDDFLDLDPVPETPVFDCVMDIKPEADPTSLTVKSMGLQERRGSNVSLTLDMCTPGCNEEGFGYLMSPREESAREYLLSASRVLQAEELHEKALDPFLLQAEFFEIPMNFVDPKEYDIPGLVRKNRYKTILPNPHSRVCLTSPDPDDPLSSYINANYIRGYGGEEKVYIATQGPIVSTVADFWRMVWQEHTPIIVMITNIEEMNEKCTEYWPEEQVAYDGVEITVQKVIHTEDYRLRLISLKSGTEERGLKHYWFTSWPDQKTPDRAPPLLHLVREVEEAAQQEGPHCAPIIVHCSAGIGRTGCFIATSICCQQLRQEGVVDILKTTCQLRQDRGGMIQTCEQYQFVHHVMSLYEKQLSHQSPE

In this assay the target is Tyrosine-protein phosphatase non-receptor type 5 (Homo sapiens) (UniProt P54829). Nature of the assay: inhibition of human PTPN5 enzyme activity – biochemical, fluorescence intensity, uHTS, primary screen (AID 588621).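 Note: 0% = DMSO with enzyme and substrate and 100% = substrate only without enzyme.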 The following applies: recombinant STEP, OMFP fluorogenic substrate, at 20 µM, stronger effect = higher value. An outline of the steps: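 Material: STEP (striatal-enriched tyrosine phosphatase) enzyme, cell-free | Medium: 50 mM Bis-Tris pH 6.0 with 2.5 mM DTT and 0.005% Tween 20 | Read-out: Percent inhibition scaled to no-enzyme and uninhibited-enzyme controls, plate-pattern corrected | Signal: Fluorescence read at 480 nm ex / 540 nm em | Times: 20 min reaction, room temperature, in the dark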
A word on the inhibition: it is the relative decrease from the control value, in per cent. For `Cc1cc(F)ccc1S(=O)(=O)Nc1ccc(C(=O)N(C)Cc2ccco2)cc1`, the inhibition is 2.5% (inactive).
`S=C(Nc1ccc2c(c1)OCO2)N1CCCC1`: the inhibition is -3.3% (inactive).
As for `Cc1ccc(OCC(=O)Nc2ccc(-c3nc4ncccc4o3)cc2)cc1`, the inhibition was 54.1% (active).
For the molecule `C/C=C/C(=O)Nc1ccc(N2CCN(c3ccc(C(F)(F)F)cn3)CC2)nc1`, the inhibition was 78.9% (active).
On to `COc1ccc(CN2CCCC(CNC(=O)c3ccc(F)cc3)C2)cc1OC` (centres undefined), for which the inhibition is 0.7% (inactive).
On to `Cc1ccc(-n2c(C)nnc2SCC(=O)NC2CC2)cc1`, for which the inhibition was 0.1% (inactive).
With `Cc1cc(OC(=O)c2ccccc2)c([N+](=O)[O-])c(=O)[nH]1`, the inhibition is -3.5% (inactive).
Regarding `CCc1ccc(C2C(C#N)=C(N)N(N3CCOCC3)C3=C2C(=O)CC(C)(C)C3)s1` (centres undefined), the inhibition was -1.9% (inactive).
With `CCOc1ccc(NC(=O)c2ccc(NC(=O)CN3C(=O)C(=O)N(CC(C)C)C3=O)cc2)cc1`, the inhibition is -3.1% (inactive).
Then `CCc1ccccc1N(CC(=O)NCCSCc1ccco1)S(C)(=O)=O`, with -1.4% (inactive).
Take `c1ccc(-c2ccnc3nc(-n4cccc4)nn23)cc1`: the inhibition was -3.2% (inactive).
For the molecule `CCCCN(C)Cc1c(C)[nH]c2ccc(Cl)cc2c1=O`, the inhibition is -4.1% (inactive).
With `O=C(COc1cccc(F)c1)Oc1ccc(C(=O)c2ccccc2)cc1`, the inhibition is 89.8% (active).
As for `Cc1ccc2nc(-c3ccc(NC(=O)c4cccnc4)cc3)oc2c1`, the inhibition was 0.4% (inactive).
Consider `CCCCSCCCNC(=O)C1CCC(CNS(=O)(=O)c2ccc(NC(C)=O)cc2)CC1` (centres undefined), for which the inhibition was 1% (inactive).
As for `Cc1ccc(SCC2=NNC(=O)C2)cc1`, the inhibition is 0.5% (inactive).
Turning to `O=C1c2ccccc2C(=O)N1CCC(O)C[N+](=O)[O-]` (centres undefined), the inhibition was 3.3% (inactive).
For the molecule `CCc1cc(-c2nnn(CCC3COCCO3)c2CC)ccc1-c1cn(Cc2ccc3ccccc3c2)nn1` (centres undefined), the inhibition was 2.9% (inactive).
For the molecule `CC(C)C1CC2=C(C(=O)OC(C)(C)O2)C(c2ccc(F)cc2)O1` (centres undefined), the inhibition is 0% (inactive).
Regarding `COc1ccc2[nH]c(=O)c(-c3noc(-c4ccc(F)cc4)n3)cc2c1`, the inhibition is 95.7% (active).
In the case of `C/C(O)=C\c1nc(=O)c2c(C)cc(C)nc2n1-c1ccccc1`, the inhibition was 1.8% (inactive).
For the molecule `COCCN(C(=S)Nc1ccccc1OC)C1CCN(C(C)C)CC1`, the inhibition was 44.6% (active).
In the case of `O=C(NCc1ccco1)C1CCCN(S(=O)(=O)c2ccccc2)C1` (centres undefined), the inhibition was 2.1% (inactive).
For the molecule `Cc1ccc(S(=O)(=O)c2c[nH]c3ccc(C)cc3c2=O)cc1`, the inhibition was -0.1% (inactive).
Consider `CC(C)C(O)C1CCN(Cc2nc(Cc3ccccc3Cl)no2)CC1` (centres undefined), for which the inhibition is -0.6% (inactive).
As for `CCOC(=O)C/C(C)=N\Nc1ccc([N+](=O)[O-])cc1[N+](=O)[O-]`, the inhibition was 2.8% (inactive).
As for `COc1ccc(/C=N/NC(=O)Cn2cc(C(F)(F)F)ccc2=O)cc1`, the inhibition was -2.6% (inactive).
Then `CN(C(=O)CSc1nnc(N)s1)c1c(N)n(Cc2ccccc2)c(=O)[nH]c1=O`, with 2% (inactive); and `CC(Oc1ccc(Cl)cc1)c1ccnn1S(C)(=O)=O` (centres undefined), with -1.9% (inactive); and `CCCCC[C@@H]1C=C(C(=O)O)[C@H](c2ccc(C#N)cc2)N1S(=O)(=O)c1ccc(C)cc1`, with -1.7% (inactive).
With `O=C(N/N=C/c1coc2ccccc2c1=O)c1cc2ccccc2o1`, the inhibition was 43.4% (active).
For `CC(=O)c1nc(N2C(=O)C3CC=C(C)CC3C2=O)sc1C` (centres undefined), the inhibition was -0.6% (inactive).
Take `COc1cc(OC)c(-n2cc(-c3ccc(Cl)cc3)[nH]c2=O)cc1Cl`: the inhibition is 0.7% (inactive).
With `O=C(CSc1nnc(COc2ccc(Cl)cc2)n1Cc1ccco1)N1CCNC1=O`, the inhibition is -4.2% (inactive).
The result for `COC(=O)C1=C(C)NC(=S)NC1c1ccc(OCC(=O)N2CC(C)OC(C)C2)c(OC)c1` (centres undefined) reads -3.9% (inactive); that for `COCCNC(=O)Nc1ccc2nc(-c3ccco3)c(-c3ccco3)nc2c1`, 60.1% (active).
Turning to `O=C(CS(=O)(=O)Cc1ccccc1)Nc1cccnc1`, the inhibition was -1.4% (inactive).
The result for `COc1ccc(-c2cc(C(F)(F)F)nc(S(C)(=O)=O)n2)cc1OC` reads 0.2% (inactive).
Then `CC(=NNC(=S)N1CCCCCC1)c1ccccn1`, with 54.5% (active); and `C=CCO/N=C(\C)c1c(O)c(C)c(-c2ccccc2)n(-c2ccccc2)c1=O`, with 6.7% (inactive); and `CC1=C(C(=O)N2CCOCC2)CC(CC(=O)NCCCN(C)C)C(=O)N1Cc1ccc(C(C)(C)C)cc1` (centres undefined), with -2.8% (inactive).
In the case of `CCCS(=O)(=O)N1CCN=C1SCc1cccc(F)c1`, the inhibition was 0.3% (inactive).
As to `C[C@H](CO)N1C[C@H](C)[C@H](CN(C)C(=O)c2ccncc2)OCc2ccccc2-c2c(n(C)c3ccccc23)C1=O`, the inhibition is 1.4% (inactive).
The result for `COCc1c(C(=O)N/N=C(\C)c2ccncc2)nnn1-c1nonc1N` reads -0.3% (inactive).
Consider `CC(C)(C)OC(=O)NCCCCCC(=O)N/N=C/c1coc2ccccc2c1=O`, for which the inhibition was -1.9% (inactive).
As to `COc1ccc(/C=N/NC(=O)C(C)N(c2ccc(OC)cc2)S(C)(=O)=O)cc1` (centres undefined), the inhibition was 2.2% (inactive).
Then `CCCCNC(=O)c1c[nH]c2ccc(S(=O)(=O)Nc3ccc(OCC)cc3)cc2c1=O`, with 4.4% (inactive); and `CCCCOc1ccc(NC(=O)[C@@H]2CCCN2C(=O)C2CCN(S(=O)(=O)c3ccc(C)cc3)CC2)cc1`, with -0.4% (inactive); and `C/C(=N\Nc1ccc(S(N)(=O)=O)cc1[N+](=O)[O-])c1cccs1`, with 97.5% (active).
On to `O=C1OCCC1=COCCCCOC=C1CCOC1=O`, for which the inhibition was 0.1% (inactive).
Then `COc1ccc(NC(=O)COc2ccc(C(=O)OCC(=O)N(C)C3CCS(=O)(=O)C3)cc2OC)cc1` (centres undefined), with -4.8% (inactive); and `O=C(COC(=O)Cc1ccc(Br)cc1)Nc1c(F)c(F)c(F)c(F)c1F`, with -0.2% (inactive); and `COc1ccc(C2=NOC(Cn3nc(C(=O)NCc4ccc5c(c4)OCO5)cc3-c3ccccc3)C2)cc1` (centres undefined), with 0.9% (inactive).
As to `N#Cc1c(-c2ccccc2)nc(SCc2cccc(C(F)(F)F)c2)[nH]c1=O`, the inhibition is 2.7% (inactive).
With `CC(C)Cc1ccc(C(C)C(=N)N)cc1` (centres undefined), the inhibition is -2% (inactive).
The result for `CCOc1ccc(C(CC(=O)O)n2cnnn2)cc1OC` (centres undefined) reads -2.9% (inactive).
`Cc1ccc(S(=O)(=O)N2CCN(C(=O)CCC(=O)NC3CCCc4ccccc43)CC2)cc1` (centres undefined): the inhibition was -4.5% (inactive).
Consider `Cc1ccc(CNC(=O)CSc2nnc3c(n2)[nH]c2ccc(F)cc23)cc1`, for which the inhibition is 96.1% (active).
`COc1cccc(-c2cnc(C(O)c3ccccc3OC)[nH]2)c1` (centres undefined): the inhibition was -2.4% (inactive).
